Measurements from ChEMBL document CHEMBL5724801, “EUbOPEN Chemogenomics Library - Multiplex” (2024).
Where “and” joins values, the source holds several entries; their conditions need not be identical. Identical values can stand only once.

Test system: U2OS
Experiment: Multiplex assay against U2OS
Assay type: toxicity, cell-based
Conditions: human
In short: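 Live cells were stained at seeding with Hoechst33342, BioTracker Green Microtubule Cytoskeleton Dye, MitoTracker Red and Annexin V Alexa Fluor 680, then imaged on a CQ1 microscope at 37°C and 5% CO2 after compound addition. CellPathfinder machine-learning gating split cells into Hoechst high-intensity objects or normal cells. Normal cells were split into healthy, pyknosed or fragmented nuclei, and pyknosed cells into mitotic or apoptotic. Tubulin, mitochondrial-mass and membrane-permeability phenotypes are per cents of healthy-nucleus cells.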

[1] = 12 h, 1 µM, compound concentration 1 uM
[2] = 12 h, 10 µM, compound concentration 10 uM
[3] = 24 h, 1 µM, compound concentration 1 uM
[4] = 24 h, 10 µM, compound concentration 10 uM
[5] = 48 h, 1 µM, compound concentration 1 uM
[6] = 48 h, 10 µM, compound concentration 10 uM

SMILES: O=C1COc2nccc(-c3ccccc3F)c2CN1Cc1cc(C(F)(F)F)cc(C(F)(F)F)c1
- Population Apoptotic (%) [1]: 52% and 77%
- Population Fragmented Nuclei (%) [1]: 19% and 23%
- Population Healthy Nuclei (%) [1]: 72% and 67%
- Population Hoechst High Intensity Objects (%) [1]: 4% and 2%
- Population Membrane Permeable-Phenotype (%) [1]: 6% and 15%
- Population Mitochondria Different-Phenotype (%) [1]: 2% and 9%
- Population Mitotic Cells (%) [1]: 47% and 22%
- Population Normal (%) [1]: 95% and 97%
- Population Pyknosed Nuclei (%) [1]: 8%
- Population Tubulin-Different-Phenotype (%) [1]: 4% and 11%
- Total Cell Count [1]: 252 and 108
- Population Apoptotic (%) [2]: 70% and 100%
- Population Fragmented Nuclei (%) [2]: 36% and 16%
- Population Healthy Nuclei (%) [2]: 47% and 76%
- Population Hoechst High Intensity Objects (%) [2]: 3% and 5%
- Population Membrane Permeable-Phenotype (%) [2]: 25% and 17%
- Population Mitochondria Different-Phenotype (%) [2]: 27% and 23%
- Population Normal (%) [2]: 96% and 94%
- Population Pyknosed Nuclei (%) [2]: 16% and 7%
- Population Tubulin-Different-Phenotype (%) [2]: 25% and 13%
- Total Cell Count [2]: 200 and 112
- Population Apoptotic (%) [3]: 86% and 83%
- Population Fragmented Nuclei (%) [3]: 17% and 18%
- Population Healthy Nuclei (%) [3]: 74% and 76%
- Population Hoechst High Intensity Objects (%) [3]: 3% and 4%
- Population Membrane Permeable-Phenotype (%) [3]: 8% and 12%
- Population Mitochondria Different-Phenotype (%) [3]: 3% and 7%
- Population Mitotic Cells (%) [3]: 13% and 16%
- Population Normal (%) [3]: 96% and 95%
- Population Pyknosed Nuclei (%) [3]: 8% and 5%
- Population Tubulin-Different-Phenotype (%) [3]: 3% and 5%
- Total Cell Count [3]: 291 and 121
- Population Apoptotic (%) [4]: 58% and 100%
- Population Fragmented Nuclei (%) [4]: 36% and 21%
- Population Healthy Nuclei (%) [4]: 43% and 70%
- Population Hoechst High Intensity Objects (%) [4]: 5%
- Population Membrane Permeable-Phenotype (%) [4]: 21% and 13%
- Population Mitochondria Different-Phenotype (%) [4]: 22% and 19%
- Population Normal (%) [4]: 94%
- Population Pyknosed Nuclei (%) [4]: 19% and 8%
- Population Tubulin-Different-Phenotype (%) [4]: 17% and 7%
- Total Cell Count [4]: 210 and 126
- Population Apoptotic (%) [5]: 84% and 76%
- Population Fragmented Nuclei (%) [5]: 16% and 19%
- Population Healthy Nuclei (%) [5]: 74% and 69%
- Population Hoechst High Intensity Objects (%) [5]: 3%
- Population Membrane Permeable-Phenotype (%) [5]: 5% and 8%
- Population Mitochondria Different-Phenotype (%) [5]: 3% and 5%
- Population Mitotic Cells (%) [5]: 15% and 23%
- Population Normal (%) [5]: 96%
- Population Pyknosed Nuclei (%) [5]: 9% and 10%
- Population Tubulin-Different-Phenotype (%) [5]: 3%
- Total Cell Count [5]: 425 and 166
- Population Apoptotic (%) [6]: 61% and 85%
- Population Fragmented Nuclei (%) [6]: 35% and 25%
- Population Healthy Nuclei (%) [6]: 46% and 60%
- Population Hoechst High Intensity Objects (%) [6]: 4%
- Population Membrane Permeable-Phenotype (%) [6]: 20% and 12%
- Population Mitochondria Different-Phenotype (%) [6]: 17% and 12%
- Population Mitotic Cells (%) [6]: 38% and 14%
- Population Normal (%) [6]: 95%
- Population Pyknosed Nuclei (%) [6]: 17% and 14%
- Population Tubulin-Different-Phenotype (%) [6]: 11% and 3%
- Total Cell Count [6]: 236 and 151

SMILES: CC[C@H]1OC(=O)[C@H](C)[C@@H](O[C@H]2C[C@@](C)(OC)[C@@H](O)[C@H](C)O2)[C@H](C)[C@@H](O[C@@H]2O[C@H](C)C[C@H](N(C)C)[C@H]2O)[C@@]2(C)CC(C)=C(O2)[C@H](C)[C@@H](O)[C@]1(C)O
- Population Apoptotic (%) [1]: 50% and 84%
- Population Fragmented Nuclei (%) [1]: 19% and 23%
- Population Healthy Nuclei (%) [1]: 63% and 62%
- Population Hoechst High Intensity Objects (%) [1]: 3% and 1%
- Population Membrane Permeable-Phenotype (%) [1]: 33% and 21%
- Population Mitochondria Different-Phenotype (%) [1]: 23% and 14%
- Population Normal (%) [1]: 96% and 98%
- Population Pyknosed Nuclei (%) [1]: 17% and 14%
- Population Tubulin-Different-Phenotype (%) [1]: 25% and 14%
- Total Cell Count [1]: 226 and 91
- Population Apoptotic (%) [2]: 65% and 73%
- Population Fragmented Nuclei (%) [2]: 34% and 21%
- Population Healthy Nuclei (%) [2]: 40% and 47%
- Population Hoechst High Intensity Objects (%) [2]: 7% and 4%
- Population Membrane Permeable-Phenotype (%) [2]: 82% and 72%
- Population Mitochondria Different-Phenotype (%) [2]: 63% and 81%
- Population Mitotic Cells (%) [2]: 34% and 26%
- Population Normal (%) [2]: 92% and 95%
- Population Pyknosed Nuclei (%) [2]: 25% and 31%
- Population Tubulin-Different-Phenotype (%) [2]: 89% and 96%
- Total Cell Count [2]: 223 and 128
- Population Apoptotic (%) [3]: 65% and 72%
- Population Fragmented Nuclei (%) [3]: 20% and 19%
- Population Healthy Nuclei (%) [3]: 63% and 64%
- Population Hoechst High Intensity Objects (%) [3]: 4% and 5%
- Population Membrane Permeable-Phenotype (%) [3]: 20% and 14%
- Population Mitochondria Different-Phenotype (%) [3]: 15% and 14%
- Population Mitotic Cells (%) [3]: 35% and 27%
- Population Normal (%) [3]: 95% and 94%
- Population Pyknosed Nuclei (%) [3]: 16%
- Population Tubulin-Different-Phenotype (%) [3]: 17% and 10%
- Total Cell Count [3]: 256 and 115
- Population Apoptotic (%) [4]: 67% and 82%
- Population Fragmented Nuclei (%) [4]: 33% and 24%
- Population Healthy Nuclei (%) [4]: 36% and 45%
- Population Hoechst High Intensity Objects (%) [4]: 5% and 4%
- Population Membrane Permeable-Phenotype (%) [4]: 56% and 75%
- Population Mitochondria Different-Phenotype (%) [4]: 65% and 86%
- Population Mitotic Cells (%) [4]: 32% and 17%
- Population Normal (%) [4]: 94% and 95%
- Population Pyknosed Nuclei (%) [4]: 29% and 30%
- Population Tubulin-Different-Phenotype (%) [4]: 76% and 88%
- Total Cell Count [4]: 210 and 121
- Population Apoptotic (%) [5]: 67% and 78%
- Population Fragmented Nuclei (%) [5]: 19% and 32%
- Population Healthy Nuclei (%) [5]: 54% and 58%
- Population Hoechst High Intensity Objects (%) [5]: 9% and 2%
- Population Membrane Permeable-Phenotype (%) [5]: 13% and 12%
- Population Mitochondria Different-Phenotype (%) [5]: 8% and 12%
- Population Mitotic Cells (%) [5]: 32% and 21%
- Population Normal (%) [5]: 91% and 97%
- Population Pyknosed Nuclei (%) [5]: 26% and 9%
- Population Tubulin-Different-Phenotype (%) [5]: 11% and 7%
- Total Cell Count [5]: 300 and 147
- Population Apoptotic (%) [6]: 85% and 83%
- Population Fragmented Nuclei (%) [6]: 37% and 20%
- Population Healthy Nuclei (%) [6]: 31% and 42%
- Population Hoechst High Intensity Objects (%) [6]: 7% and 9%
- Population Membrane Permeable-Phenotype (%) [6]: 58% and 62%
- Population Mitochondria Different-Phenotype (%) [6]: 55% and 81%
- Population Mitotic Cells (%) [6]: 14% and 16%
- Population Normal (%) [6]: 92% and 90%
- Population Pyknosed Nuclei (%) [6]: 31% and 36%
- Population Tubulin-Different-Phenotype (%) [6]: 63% and 88%
- Total Cell Count [6]: 236 and 112
